ChEMBL document CHEMBL4351006, “A new exploration towards aminothiazolquinolone oximes as potentially multi-targeting antibacterial agents: Design, synthesis and evaluation acting on microbes, DNA, HSA and topoisomerase IV” (Eur J Med Chem, 2019)
Values after ≈ are worked out from the molar mass of the structure shown.

Key:
Aspergillus fumigatus = test: Antifungal activity against Aspergillus fumigatus assessed as reduction in fungal cell viability incubated for 24 hrs by two fold serial dilution method; format: functional
How it was run: (§1)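 Broth two-fold serial dilution run to CLSI guidelines. Chloromycin, norfloxacin and fluconazole served as reference drugs.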

Candida parapsilosis = test: Antifungal activity against Candida parapsilosis ATCC 22019 assessed as reduction in fungal cell viability incubated for 24 hrs by two fold serial dilution method; conditions: Lodderomyces parapsilosis, ATCC 22019, 24 h
Acinetobacter baumannii = test: Antibacterial activity against Acinetobacter baumannii assessed as reduction in bacterial cell viability incubated for 24 hrs by two fold serial dilution method; format: functional; how it was run: as §1
Candida albicans [1] = test: Antifungal activity against Candida albicans ATCC 90023 assessed as reduction in fungal cell viability incubated for 24 hrs by two fold serial dilution method; format: functional; conditions: ATCC 90023, 24 h; how it was run: as §1
Pseudomonas aeruginosa [2] = test: Antibacterial activity against Pseudomonas aeruginosa assessed as reduction in bacterial cell viability incubated for 24 hrs by two fold serial dilution method; format: functional; how it was run: as §1
Staphylococcus aureus [3] = test: Antibacterial activity against Staphylococcus aureus ATCC 25923 assessed as reduction in bacterial cell viability incubated for 24 hrs by two fold serial dilution method; format: functional; conditions: ATCC 25923, 24 h; how it was run: as §1
Staphylococcus aureus [4] = test: Antibacterial activity against Staphylococcus aureus ATCC 29213 assessed as reduction in bacterial cell viability incubated for 24 hrs by two fold serial dilution method; format: functional; conditions: ATCC 29213, 24 h; how it was run: as §1
Escherichia coli [5] = test: Antibacterial activity against Escherichia coli ATCC 25922 assessed as reduction in bacterial cell viability incubated for 24 hrs by two fold serial dilution method; format: functional; conditions: ATCC 25922, 24 h; how it was run: as §1
Candida tropicalis = test: Antifungal activity against Candida tropicalis assessed as reduction in fungal cell viability incubated for 24 hrs by two fold serial dilution method; format: functional; how it was run: as §1
Pseudomonas aeruginosa [6] = test: Antibacterial activity against Pseudomonas aeruginosa ATCC 27853 assessed as reduction in bacterial cell viability incubated for 24 hrs by two fold serial dilution method; format: functional; conditions: ATCC 27853, 24 h; how it was run: as §1
Staphylococcus aureus [7] = test: Antibacterial activity against methicillin resistant Staphylococcus aureus N315 assessed as reduction in bacterial cell viability incubated for 24 hrs by two fold serial dilution method; format: functional; conditions: N315, 24 h
How it was run: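 MIC by two-fold serial dilution following CLSI, with chloromycin and norfloxacin as reference drugs.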

Escherichia coli [8] = test: Antibacterial activity against Escherichia coli assessed as reduction in bacterial cell viability incubated for 24 hrs by two fold serial dilution method; format: functional; how it was run: as §1
Candida albicans [9] = test: Antifungal activity against Candida albicans assessed as reduction in fungal cell viability incubated for 24 hrs by two fold serial dilution method; format: functional; how it was run: as §1
Klebsiella pneumoniae = test: Antibacterial activity against Klebsiella pneumoniae assessed as reduction in bacterial cell viability incubated for 24 hrs by two fold serial dilution method; format: functional; how it was run: as §1
Staphylococcus aureus [10] = test: Antibacterial activity against Staphylococcus aureus assessed as reduction in bacterial cell viability incubated for 24 hrs by two fold serial dilution method; format: functional; how it was run: as §1
Enterococcus faecalis = test: Antibacterial activity against Enterococcus faecalis assessed as reduction in bacterial cell viability incubated for 24 hrs by two fold serial dilution method; format: functional; how it was run: as §1

Row | SMILES | MIC (Aspergillus fumigatus) [µM] | MIC (Candida parapsilosis) [µM] | MIC (Acinetobacter baumannii) [µM] | MIC (Candida albicans [1]) [µM] | MIC (Pseudomonas aeruginosa [2]) [µM] | MIC (Staphylococcus aureus [3]) [µM] | MIC (Staphylococcus aureus [4]) [µM] | MIC (Escherichia coli [5]) [µM] | MIC (Candida tropicalis) [µM] | MIC (Pseudomonas aeruginosa [6]) [µM] | MIC (Staphylococcus aureus [7]) [µM] | MIC (Escherichia coli [8]) [µM] | MIC (Candida albicans [9]) [µM] | MIC (Klebsiella pneumoniae) [µM] | MIC (Staphylococcus aureus [10]) [µM] | MIC (Enterococcus faecalis) [µM]
1 | CCn1cc(-c2csc(N)n2)c(=O)c2cc(F)c(N3CCN(C/C(=N/OC)c4ccc(F)cc4)CC3)cc21 | 951 (≈ 512 µg/mL) | 951 (≈ 512 µg/mL) | 951 (≈ 512 µg/mL) | 951 (≈ 512 µg/mL) | 951 (≈ 512 µg/mL) | 238 (≈ 128 µg/mL) | 475 (≈ 256 µg/mL) | 951 (≈ 512 µg/mL) | 951 (≈ 512 µg/mL) | 951 (≈ 512 µg/mL) | 238 (≈ 128 µg/mL) | 475 (≈ 256 µg/mL) | 951 (≈ 512 µg/mL) | 951 (≈ 512 µg/mL) | 475 (≈ 256 µg/mL) | 475 (≈ 256 µg/mL)
2 | CCn1cc(-c2csc(N)n2)c(=O)c2cc(F)c(N3CCN(C/C(C)=N/O)CC3)cc21 | 288 (≈ 128 µg/mL) | 72 (≈ 32 µg/mL) | 288 (≈ 128 µg/mL) | 72 (≈ 32 µg/mL) | 288 (≈ 128 µg/mL) | 36 (≈ 16 µg/mL) | 144 (≈ 64 µg/mL) | 72 (≈ 32 µg/mL) | 288 (≈ 128 µg/mL) | 144 (≈ 64 µg/mL) | 72 (≈ 32 µg/mL) | 288 (≈ 128 µg/mL) | 72 (≈ 32 µg/mL) | 72 (≈ 32 µg/mL) | 72 (≈ 32 µg/mL) | 288 (≈ 128 µg/mL)
3 | CCn1cc(-c2csc(N)n2)c(=O)c2cc(N3CCN(C/C(=N/OC)c4ccc(OC)cc4)CC3)c(Cl)cc21 | 451 (≈ 256 µg/mL) | 451 (≈ 256 µg/mL) | 451 (≈ 256 µg/mL) | 226 (≈ 128 µg/mL) | 451 (≈ 256 µg/mL) | 451 (≈ 256 µg/mL) | 451 (≈ 256 µg/mL) | 451 (≈ 256 µg/mL) | 226 (≈ 128 µg/mL) | 451 (≈ 256 µg/mL) | 451 (≈ 256 µg/mL) | 451 (≈ 256 µg/mL) | 451 (≈ 256 µg/mL) | 451 (≈ 256 µg/mL) | 451 (≈ 256 µg/mL) | 451 (≈ 256 µg/mL)
4 | CCn1cc(-c2csc(N)n2)c(=O)c2cc(F)c(N3CCN(C/C(C)=N/OCc4ccc(Cl)cc4Cl)CC3)cc21 | 424 (≈ 256 µg/mL) | 848 (≈ 512 µg/mL) | 848 (≈ 512 µg/mL) | 106 (≈ 64 µg/mL) | 848 (≈ 512 µg/mL) | 848 (≈ 512 µg/mL) | 848 (≈ 512 µg/mL) | 848 (≈ 512 µg/mL) | 424 (≈ 256 µg/mL) | 848 (≈ 512 µg/mL) | 424 (≈ 256 µg/mL) | 424 (≈ 256 µg/mL) | 848 (≈ 512 µg/mL) | 848 (≈ 512 µg/mL) | 848 (≈ 512 µg/mL) | 424 (≈ 256 µg/mL)
